Assay type in all cases: functional, organism-based
Assay [1] deals with Botrytis cinerea. Description: Antifungal activity against highly fenhexamid-resistant Botrytis cinerea MK5-2 assessed as inhibition of germ tube elongation after 24 hrs. To be noted: MK5-2, 24 h.
For assay [2], the system named is Botrytis cinerea. Description: Antifungal activity against moderately to slightly fenhexamid-resistant Botrytis cinerea 454 assessed as inhibition of germ tube elongation after 24 hrs. Conditions: Botrytis cinerea, 454, 24 h.
Assay [3] has as its system Botrytis cinerea. The experiment in a line: Antifungal activity against highly fenhexamid-resistant Botrytis cinerea 379b assessed as inhibition of mycelium growth measured over 5 days. Conditions: 120 h.
The test system of assay [4] is Botrytis cinerea. The experiment in a line: Antifungal activity against moderately to slightly fenhexamid-resistant Botrytis cinerea 365 assessed as inhibition of mycelium growth measured over 5 days. Conditions: Botrytis cinerea, 365, 120 h.
Assay [5] concerns Botrytis cinerea. The experiment in a line: Antifungal activity against HydR3 deficient Botrytis cinerea 453 harboring TELerg F412I mutant at 1 ug/ml relative to wild-type. An outline of the steps:
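In the dominance test, the recipient strains 453b and 286 were transformed with different erg27 alleles. Spores of the transformants were grown on YSS medium containing fenhexamid at different concentrations and 50 µg ml–1 hygromycin B. Parental strains were grown without hygromycin. Growth was scored after 7 days at 21°C.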

Assay [6] relates to Botrytis cinerea. The experiment in a line: Antifungal activity against highly fenhexamid-resistant Botrytis cinerea 05-AVB assessed as inhibition of germ tube elongation after 24 hrs.
For assay [7], the system named is Botrytis cinerea. The experiment in a line: Antifungal activity against highly fenhexamid-resistant Botrytis cinerea 118 assessed as inhibition of germ tube elongation after 24 hrs. Conditions: Botrytis cinerea, 118, 24 h.
Assay [8] deals with Botrytis cinerea. The experiment in a line: Antifungal activity against highly fenhexamid-resistant Botrytis cinerea 312 assessed as inhibition of germ tube elongation after 24 hrs. Conditions: Botrytis cinerea, 312, 24 h.
Assay [9] deals with Botrytis cinerea. Description: Antifungal activity against highly fenhexamid-resistant Botrytis cinerea 506b assessed as inhibition of germ tube elongation after 24 hrs.
For assay [10], the system named is Botrytis cinerea. Description: Antifungal activity against highly fenhexamid-resistant Botrytis cinerea 533 assessed as inhibition of germ tube elongation after 24 hrs. Conditions: Botrytis cinerea, 533, 24 h.

Values after ≈ are worked out from the molar mass of the structure shown. Active and inactive are the calls of the source. No cut-off for these calls is given here.

In the case of `CC1(C(=O)Nc2ccc(O)c(Cl)c2Cl)CCCCC1` [FENHEXAMID], the 50% effective concentration (EC50) in assay [1] is over 5 µg/mL; in assay [2], 0.5 µg/mL (≈ 1.65 µM); in assay [3], over 10 µg/mL; in assay [4], 0.3 µg/mL (≈ 0.993 µM); in assay [6], over 10 µg/mL; in [7], over 10 µg/mL. The half-maximal effective concentration (EC50) in assay [8], in [9] and in assay [10] was over 10 µg/mL in each case. The result in assay [5] was inactive.

Usually EC50 stands for the concentration needed to bring the measured effect to its halfway point.

The values are drawn from ChEMBL document CHEMBL1687714, “Genetic analysis of fenhexamid-resistant field isolates of the phytopathogenic fungus Botrytis cinerea” (Antimicrob Agents Chemother, 2008).
